Experimental data published in ChEMBL document CHEMBL4339252, “Prenylated Stilbenoids Affect Inflammation by Inhibiting the NF-κB/AP-1 Signaling Pathway and Cyclooxygenases and Lipoxygenase” (J Nat Prod, 2019).
Calls of active or inactive are those of the source. No cut-off for these calls is given here.

Tests used:
[1] = species on record: Homo sapiens; experiment: Inhibition of LPS-stimulation dependent TLR4-induced NF-kappaB/AP-1 signaling cascade in human THP1-XBlue-MD2-CD14 cells at 1 uM pre-incubated for 1 hr before LPS-stimulation for 24 hrs by spectrophotometry
Method in brief: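 THP-1-XBlue-MD2-CD14 reporter cells (5 × 10^5/well) pretreated 1 h with compound in DMSO, then stimulated with LPS (1 μg/mL) for 24 h. NF-κB/AP-1 activity read with Quanti-Blue reagent as OD at 655 nm and expressed against vehicle (100%). Five independent experiments in triplicate, means ± SE.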

[2] = tested on: THP-1; experiment: Antiinflammatory activity in PMA-differentiated human THP1 cells assessed as inhibition of TNFalpha production at 1 uM pre-incubated for 1 hr before LPS-stimulation for 24 hrs by ELISA; format: functional, cell-based
Method in brief: (§1)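 THP-1 monocytes grown in RPMI 1640 with 10% FBS and antibiotics at 37 °C, plated at 5 × 10^5 cells/well and differentiated to macrophages with phorbol myristate acetate. Pretreated 1 h with compound in DMSO, or DMSO vehicle. Then stimulated with E. coli 0111:B4 LPS (1 μg/mL); unstimulated controls got no LPS. Medium collected after 24 h, cytokine measured by ELISA. Triplicates, three or more independent experiments, means ± SE.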

[3] = tested on: THP-1; experiment: Antiinflammatory activity in PMA-differentiated human THP1 cells assessed as inhibition of IL-1beta production at 1 uM pre-incubated for 1 hr before LPS-stimulation for 24 hrs by ELISA; format: functional, cell-based; method in brief: as §1
[4] = tested on: THP-1; experiment: Cytotoxicity against human THP1 cells assessed as reduction in cell viability incubated for 24 hrs by WST1 dye based assay; conditions: THP-1, 24 h
Method in brief: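 Undifferentiated THP-1 cells moved to serum-free medium at 5 × 10^5 cells/well. After 2 h, compounds in DMSO added at 0.125−20 μM and incubated 24 h. Viability read with WST-1 reagent. IC50 taken from four-parameter logistic fits of at least five-point curves, serial measurements in triplicate, means ± SE.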

[5] = molecular target: T1, Prostaglandin G/H synthase 1 (Ovis aries, UniProt P05979); experiment: Inhibition of ram seminal vesicle COX1 assessed as reduction in PGE2 production using arachidonic acid substrate by ELISA
T1 sequence (P05979 whole entry): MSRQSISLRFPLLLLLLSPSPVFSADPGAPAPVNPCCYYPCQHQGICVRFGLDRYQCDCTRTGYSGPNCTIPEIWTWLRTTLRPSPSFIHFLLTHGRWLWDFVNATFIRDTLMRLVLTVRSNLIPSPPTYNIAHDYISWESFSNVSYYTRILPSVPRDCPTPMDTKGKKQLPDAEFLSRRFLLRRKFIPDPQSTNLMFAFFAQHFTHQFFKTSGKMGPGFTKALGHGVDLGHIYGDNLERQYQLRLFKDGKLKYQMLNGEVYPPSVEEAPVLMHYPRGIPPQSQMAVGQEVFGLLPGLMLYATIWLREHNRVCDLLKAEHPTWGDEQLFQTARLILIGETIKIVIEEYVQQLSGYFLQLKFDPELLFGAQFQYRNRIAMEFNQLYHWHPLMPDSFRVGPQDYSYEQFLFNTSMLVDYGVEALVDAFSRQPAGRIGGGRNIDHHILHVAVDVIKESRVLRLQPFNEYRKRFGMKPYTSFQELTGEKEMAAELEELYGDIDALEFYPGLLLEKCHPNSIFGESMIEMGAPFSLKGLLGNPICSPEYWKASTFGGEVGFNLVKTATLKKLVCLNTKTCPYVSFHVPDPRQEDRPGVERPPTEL

[6] = molecular target: T2, Polyunsaturated fatty acid 5-lipoxygenase (Homo sapiens, UniProt P09917); experiment: Inhibition of human recombinant 5-LOX assessed as reduction in leukotriene B4 synthesis using arachidonic acid substrate by ELISA
T2 sequence (P09917 whole entry): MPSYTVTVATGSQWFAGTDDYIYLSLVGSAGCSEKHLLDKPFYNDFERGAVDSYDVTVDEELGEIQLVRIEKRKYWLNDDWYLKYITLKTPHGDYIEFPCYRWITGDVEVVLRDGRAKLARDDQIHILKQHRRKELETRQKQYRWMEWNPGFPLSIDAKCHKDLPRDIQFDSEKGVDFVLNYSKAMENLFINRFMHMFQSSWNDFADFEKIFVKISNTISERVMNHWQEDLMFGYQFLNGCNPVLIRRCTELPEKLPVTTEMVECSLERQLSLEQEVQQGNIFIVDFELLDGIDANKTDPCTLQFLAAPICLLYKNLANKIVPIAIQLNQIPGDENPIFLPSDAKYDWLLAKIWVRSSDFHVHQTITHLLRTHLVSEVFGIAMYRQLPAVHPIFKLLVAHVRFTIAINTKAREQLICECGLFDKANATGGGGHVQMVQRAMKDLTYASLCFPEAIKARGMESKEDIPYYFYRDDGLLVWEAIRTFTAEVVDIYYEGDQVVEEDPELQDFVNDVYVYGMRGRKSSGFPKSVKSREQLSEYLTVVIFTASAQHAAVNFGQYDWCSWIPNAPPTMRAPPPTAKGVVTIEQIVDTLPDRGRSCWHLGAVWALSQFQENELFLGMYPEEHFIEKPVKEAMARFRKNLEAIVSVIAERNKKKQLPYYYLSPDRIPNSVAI

[7] = molecular target: c-Jun N-terminal kinase, JNK (Homo sapiens) (UniProt P45983+P53779+P45984); experiment: Inhibition of JNK phosphorylation in LPS-stimulated human THP1-XBlue-MD2-CD14 cells at 1 uM pre-incubated for 1 hr before LPS-stimulation for 30 mins by Western blot analysis
Method in brief: (§2)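 THP-1-XBlue-MD2-CD14 cells pretreated with compound (1 μM), then LPS (1 μg/mL) added 1 h later. Lysates taken 30 min after LPS. 9 μg protein run on 12% PAGE, blotted to PVDF, blocked in 5% BSA. Probed for IκB-α, total and phospho p38, ERK1/2 and JNK, with β-actin as reference. ECL chemiluminescence; three independent experiments.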

[8] = molecular target: T3, Prostaglandin G/H synthase 2 (Homo sapiens, UniProt P35354); experiment: Inhibition of human recombinant COX2 assessed as reduction in PGE2 production using arachidonic acid substrate by ELISA
T3 sequence (P35354 whole entry): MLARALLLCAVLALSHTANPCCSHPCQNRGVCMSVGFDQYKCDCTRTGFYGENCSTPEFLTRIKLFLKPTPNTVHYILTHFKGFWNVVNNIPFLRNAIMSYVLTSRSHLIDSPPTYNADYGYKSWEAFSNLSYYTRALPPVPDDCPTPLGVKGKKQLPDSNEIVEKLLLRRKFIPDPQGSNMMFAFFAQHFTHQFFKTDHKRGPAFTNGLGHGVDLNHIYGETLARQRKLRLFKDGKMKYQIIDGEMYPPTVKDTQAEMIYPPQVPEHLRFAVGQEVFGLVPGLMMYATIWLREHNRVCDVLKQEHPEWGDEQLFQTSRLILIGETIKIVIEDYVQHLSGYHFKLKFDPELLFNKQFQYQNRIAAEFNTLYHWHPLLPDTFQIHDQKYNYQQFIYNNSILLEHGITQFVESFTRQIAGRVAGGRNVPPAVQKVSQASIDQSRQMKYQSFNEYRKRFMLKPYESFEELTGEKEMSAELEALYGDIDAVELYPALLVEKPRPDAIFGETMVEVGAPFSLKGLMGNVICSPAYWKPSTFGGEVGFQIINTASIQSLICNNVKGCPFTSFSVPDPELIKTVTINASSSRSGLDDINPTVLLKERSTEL

[9] = molecular target: Mitogen-activated protein kinase; ERK1/ERK2 (Homo sapiens) (UniProt P27361+P28482); experiment: Inhibition of ERK1/2 phosphorylation in LPS-stimulated human THP1-XBlue-MD2-CD14 cells at 1 uM pre-incubated for 1 hr before LPS-stimulation for 30 mins by Western blot analysis; method in brief: as §2
[10] = molecular target: MAP kinase p38 (Homo sapiens) (UniProt O15264+Q15759+Q16539+P53778); experiment: Inhibition of p38 phosphorylation in LPS-stimulated human THP1-XBlue-MD2-CD14 cells at 1 uM pre-incubated for 1 hr before LPS-stimulation for 30 mins by Western blot analysis; method in brief: as §2
[11] = molecular target: T4, NF-kappa-B inhibitor alpha (Homo sapiens) (UniProt P25963); experiment: Inhibition of IkappaBalpha degradation in LPS-stimulated human THP1-XBlue-MD2-CD14 cells at 1 uM pre-incubated for 1 hr before LPS-stimulation for 30 mins by Western blot analysis; method in brief: as §2
T4 sequence (whole entry): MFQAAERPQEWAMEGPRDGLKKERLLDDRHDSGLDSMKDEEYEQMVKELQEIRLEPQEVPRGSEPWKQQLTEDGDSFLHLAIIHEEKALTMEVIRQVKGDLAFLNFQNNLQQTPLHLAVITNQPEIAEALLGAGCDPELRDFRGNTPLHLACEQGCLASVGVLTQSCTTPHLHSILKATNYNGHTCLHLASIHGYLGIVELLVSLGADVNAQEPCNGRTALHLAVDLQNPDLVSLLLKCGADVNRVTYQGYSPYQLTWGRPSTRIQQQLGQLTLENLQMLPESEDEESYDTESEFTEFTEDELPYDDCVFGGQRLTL

[12] = Selectivity index, ratio of IC50 for inhibition of ram seminal vesicle COX1 to IC50 for inhibition of human recombinant COX2
[13] = tested on: THP-1; experiment: Induction of IL-1beta production in PMA-differentiated human THP1 cells at 1 uM pre-incubated for 1 hr before LPS-stimulation for 24 hrs by ELISA; format: cell-based; conditions: thp-1, 24 h; method in brief: as §1
[14] = tested on: THP-1; experiment: Induction of TNFalpha production in PMA-differentiated human THP1 cells at 1 uM pre-incubated for 1 hr before LPS-stimulation for 24 hrs by ELISA; format: cell-based; conditions: thp-1, 24 h; method in brief: as §1
[15] = tested on: THP-1; experiment: Antiinflammatory activity in PMA-differentiated human THP1 cells assessed as inhibition of TNFalpha production at 0.1 uM pre-incubated for 1 hr before LPS-stimulation for 24 hrs by ELISA; format: functional, cell-based; method in brief: as §1
[16] = tested on: THP-1; experiment: Induction of IL-1beta production in PMA-differentiated human THP1 cells at 0.1 uM pre-incubated for 1 hr before LPS-stimulation for 24 hrs by ELISA; format: cell-based; conditions: thp-1, 24 h; method in brief: as §1

Chain of Mitogen-activated protein kinase; ERK1/ERK2 (Homo sapiens) (P27361 whole entry, looked up): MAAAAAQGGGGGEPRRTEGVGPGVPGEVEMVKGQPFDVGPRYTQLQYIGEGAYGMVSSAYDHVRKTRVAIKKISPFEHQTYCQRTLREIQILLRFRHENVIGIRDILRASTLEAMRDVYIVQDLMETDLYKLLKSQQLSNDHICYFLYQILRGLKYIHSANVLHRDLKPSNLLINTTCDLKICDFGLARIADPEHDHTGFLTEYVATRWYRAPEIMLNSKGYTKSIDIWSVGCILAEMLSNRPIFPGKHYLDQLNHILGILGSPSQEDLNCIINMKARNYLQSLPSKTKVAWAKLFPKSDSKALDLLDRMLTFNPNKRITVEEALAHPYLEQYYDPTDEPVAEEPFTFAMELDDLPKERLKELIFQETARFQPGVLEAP
Chain of Mitogen-activated protein kinase; ERK1/ERK2 (Homo sapiens) (P28482 whole entry, looked up): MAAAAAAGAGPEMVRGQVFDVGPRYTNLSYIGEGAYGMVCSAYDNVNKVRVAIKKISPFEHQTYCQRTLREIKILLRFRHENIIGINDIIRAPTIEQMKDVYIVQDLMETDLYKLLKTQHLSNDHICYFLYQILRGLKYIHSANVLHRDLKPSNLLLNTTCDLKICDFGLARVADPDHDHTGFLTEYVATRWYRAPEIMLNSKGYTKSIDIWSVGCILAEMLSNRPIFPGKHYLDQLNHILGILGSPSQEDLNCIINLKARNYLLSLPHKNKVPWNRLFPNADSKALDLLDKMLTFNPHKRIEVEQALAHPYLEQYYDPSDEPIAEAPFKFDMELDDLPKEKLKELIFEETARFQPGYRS

SMILES	inhibition [1]	inhibition [2]	inhibition [3]	IC50 [4]	IC50 [5]	IC50 ([6]; read-out: IC50)	IC50 [8]	Ratio IC50 [12]	other results
C[C@]12C=CC(=O)C=C1CC[C@@H]1[C@@H]2C(=O)C[C@@]2(C)[C@H]1CC[C@]2(O)C(=O)CO	Active	–	–	–	–	–	–	–	–
COc1cc(/C=C/c2ccc(OC)c(CC=C(C)C)c2)cc(OC)c1	–	Active	Active	> 10 µM	–	–	–	–	–
CC1(C)C=Cc2c(O)cc(/C=C/c3ccc(O)cc3)cc2O1 [ARAHYPIN-5]	Active	Active	inactive	> 10 µM	13.3 µM	2.4 µM	> 20 µM	–	inhibition [7]: inactive; inhibition [9]: inactive; inhibition [10]: inactive; inhibition [11]: Active
COc1cc(/C=C\c2ccc(OC)c(CC=C(C)C)c2)cc(OC)c1	Active	Active	Active	> 10 µM	–	–	–	–	–
COc1ccc(/C=C/c2c(CC=C(C)C)c(O)cc3c2CCC(C)(C)O3)cc1O	–	Active	–	3.3 µM	12.6 µM	–	35.5 µM	0.36	IC50 [6]: Not Active
CC(C)=CCc1c(O)cc2c(c1/C=C\c1ccc(O)cc1)CCC(C)(C)O2	–	Active	–	4.9 µM	–	–	–	–	–
C=CC(C)(C)c1cc(/C=C/c2cc(OC)cc(OC)c2)ccc1OC	Active	Active	inactive	> 10 µM	–	–	–	–	–
COc1ccc(/C=C/c2c(CC=C(C)C)c(O)cc(O)c2CC=C(C)C)cc1	Active	Active	–	2.7 µM	0.8 µM	1.1 µM	4.7 µM	0.17	–
COc1ccc(/C=C/c2c(CC=C(C)C)c(O)cc(O)c2CC=C(C)C)cc1O	–	Active	–	3.9 µM	0.9 µM	0.9 µM	14.7 µM	0.06	–
CC(C)=CCc1c(O)cc(O)c(CC=C(C)C)c1/C=C/c1ccc(O)cc1	Active	Active	Active	12.8 µM	0.4 µM	0.9 µM	5.7 µM	0.07	–
CC(C)=CCc1c(O)cc(/C=C/c2ccc(O)cc2O)cc1O	–	inactive	–	> 10 µM	–	–	–	–	Activity [13]: Toxic; Activity [14]: Toxic
COc1ccc(/C=C/c2c(CC=C(C)C)c(O)cc3c2CC(O)C(C)(C)O3)cc1 (stereo not given)	–	inactive	–	1.8 µM	–	–	–	–	inhibition [15]: Active; Activity [16]: Toxic
